Measured values as given in ChEMBL document CHEMBL2380239, “Novel ROS-activated agents utilize a tethered amine to selectively target acute myeloid leukemia” (Bioorg Med Chem Lett, 2013).

Legend:
HOP-62 = test: Growth inhibition of human HOP62 cells after 48 hrs by sulforhodamine B assay; assay type: functional; details: HOP-62, 48 h
In short: (§1)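 Run in the National Cancer Institute 60-cell-line panel screen. Viability was read by sulforhodamine B staining of total protein content, so it reflects cell number rather than metabolic activity. Values are reported as GI50.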

MDA-MB-231 = test: Growth inhibition of human MDA-MB-231 cells after 48 hrs by sulforhodamine B assay; assay type: functional; details: MDA-MB-231, 48 h; in short: as §1
MCF7 = test: Growth inhibition of human MCF7 cells after 48 hrs by sulforhodamine B assay; assay type: functional; details: MCF7, 48 h; in short: as §1
HeLa = test: Cytotoxicity against human HeLa cells after 48 hrs by MTT assay; assay type: functional, cell-based
SR = test: Growth inhibition of human SR cells after 48 hrs by sulforhodamine B assay; assay type: functional
In short: (§2)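 Run within the National Cancer Institute 60-cell-line panel. Viability was read by sulforhodamine B staining of total cellular protein, as a measure of cell number rather than metabolic activity. GI50 values were taken from the panel data.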

SW-620 = test: Growth inhibition of human SW620 cells after 48 hrs by sulforhodamine B assay; assay type: functional; details: SW-620, 48 h; in short: as §2
RPMI-8226 = test: Growth inhibition of human RPMI8226 cells after 48 hrs by sulforhodamine B assay; assay type: functional; details: RPMI-8226, 48 h; in short: as §1
[1] = Therapeutic index, ratio of IC50 for human CD34-positive blood stem/progenitor cells to IC50 for human MA9.3 cells; details: CD34-positive blood stem/progenitor cells versus MA9.3 cells, read-out: Ratio IC50
In short: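 Cytotoxicity was measured in parallel on non-cancerous human CD34+ blood stem/progenitor cells (UCB) and on the MA9.3 AML line, which was made by introducing the MLL-AF9 oncogene into human CD34+ cells. The index is IC50 in CD34+ cells divided by IC50 in MA9.3, reported as mean ± error.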

ACHN = test: Growth inhibition of human ACHN cells after 48 hrs by sulforhodamine B assay; assay type: functional; in short: as §1
KM12 = test: Growth inhibition of human KM12 cells after 48 hrs by sulforhodamine B assay; assay type: functional; details: KM12, 48 h; in short: as §1
A498 = test: Growth inhibition of human A498 cells after 48 hrs by sulforhodamine B assay; assay type: functional; details: A498, 48 h; in short: as §1
SF-268 = test: Growth inhibition of human SF268 cells after 48 hrs by sulforhodamine B assay; assay type: functional; details: SF-268, 48 h; in short: as §1
Hs-578T = test: Growth inhibition of human Hs578T cells after 48 hrs by sulforhodamine B assay; assay type: functional; in short: as §1
SK-MEL-2 = test: Growth inhibition of human SK-MEL-2 cells after 48 hrs by sulforhodamine B assay; assay type: functional; details: SK-MEL-2, 48 h; in short: as §1
UACC-257 = test: Growth inhibition of human UACC257 cells after 48 hrs by sulforhodamine B assay; assay type: functional; details: UACC-257, 48 h; in short: as §2
BT-549 = test: Growth inhibition of human BT549 cells after 48 hrs by sulforhodamine B assay; assay type: functional; details: BT-549, 48 h; in short: as §1
U-251 = test: Growth inhibition of human U251 cells after 48 hrs by sulforhodamine B assay; assay type: functional; details: U-251, 48 h; in short: as §2
SNB-19 = test: Growth inhibition of human SNB19 cells after 48 hrs by sulforhodamine B assay; assay type: functional; details: SNB-19, 48 h; in short: as §2
IGROV-1 = test: Growth inhibition of human IGROV1 cells after 48 hrs by sulforhodamine B assay; assay type: functional; details: IGROV-1, 48 h; in short: as §1
SK-MEL-5 = test: Growth inhibition of human SK-MEL-5 cells after 48 hrs by sulforhodamine B assay; assay type: functional; details: SK-MEL-5, 48 h; in short: as §1
NCI-H322M = test: Growth inhibition of human NCI-H322M cells after 48 hrs by sulforhodamine B assay; assay type: functional; in short: as §1
NCI-H522 = test: Growth inhibition of human NCI-H522 cells after 48 hrs by sulforhodamine B assay; assay type: functional; details: NCI-H522, 48 h; in short: as §1
786-0 = test: Growth inhibition of human 786-0 cells after 48 hrs by sulforhodamine B assay; assay type: functional; details: 786-0, 48 h; in short: as §1
[2] = Growth inhibition of human HCC2998 cells after 48 hrs by sulforhodamine B assay; assay type: functional; details: HCC 2998, 48 h; in short: as §1
CAKI-1 = test: Growth inhibition of human CAKI-1 cells after 48 hrs by sulforhodamine B assay; assay type: functional; details: CAKI-1, 48 h; in short: as §1
SNB-75 = test: Growth inhibition of human SNB75 cells after 48 hrs by sulforhodamine B assay; assay type: functional; details: SNB-75, 48 h; in short: as §2
PC-3 = test: Growth inhibition of human PC3 cells after 48 hrs by sulforhodamine B assay; assay type: functional; details: PC-3, 48 h; in short: as §1
RXF 393 = test: Growth inhibition of human RXF393 cells after 48 hrs by sulforhodamine B assay; assay type: functional; details: RXF 393, 48 h; in short: as §1
[3] = Cytotoxicity against human CD34-positive blood stem/progenitor cells after 48 hrs by MTT assay; assay type: cell-based
In short: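 Non-transformed human CD34+ blood stem/progenitor cells from umbilical cord blood were run alongside MA9.3, an AML line made by introducing the MLL-AF9 oncogene into human CD34+ cells. IC50 was determined on each cell type. Therapeutic index is the ratio between the MA9.3 and CD34+ IC50 values.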

OVCAR-3 = test: Growth inhibition of human OVCAR3 cells after 48 hrs by sulforhodamine B assay; assay type: functional; details: OVCAR-3, 48 h; in short: as §1
HT-29 = test: Growth inhibition of human HT-29 cells after 48 hrs by sulforhodamine B assay; assay type: functional; details: HT-29, 48 h; in short: as §1
HCT-15 = test: Growth inhibition of human HCT15 cells after 48 hrs by sulforhodamine B assay; assay type: functional; details: HCT-15, 48 h; in short: as §1
MDA-MB-468 = test: Growth inhibition of human MDA-MB-468 cells after 48 hrs by sulforhodamine B assay; assay type: functional; details: MDA-MB-468, 48 h; in short: as §1
UACC-62 = test: Growth inhibition of human UACC62 cells after 48 hrs by sulforhodamine B assay; assay type: functional; details: UACC-62, 48 h; in short: as §2
DU-145 = test: Growth inhibition of human DU145 cells after 48 hrs by sulforhodamine B assay; assay type: functional; details: DU-145, 48 h; in short: as §1
OVCAR-4 = test: Growth inhibition of human OVCAR4 cells after 48 hrs by sulforhodamine B assay; assay type: functional; details: OVCAR-4, 48 h; in short: as §1
NCI-H23 = test: Growth inhibition of human NCI-H23 cells after 48 hrs by sulforhodamine B assay; assay type: functional; details: NCI-H23, 48 h; in short: as §1
OVCAR-5 = test: Growth inhibition of human OVCAR5 cells after 48 hrs by sulforhodamine B assay; assay type: functional; details: OVCAR-5, 48 h; in short: as §1
[4] = Growth inhibition of human NCI-ADR-RES cells after 48 hrs by sulforhodamine B assay; assay type: functional; in short: as §1
SN12C = test: Growth inhibition of human SN12C cells after 48 hrs by sulforhodamine B assay; assay type: functional; in short: as §2
SK-MEL-28 = test: Growth inhibition of human SK-MEL-28 cells after 48 hrs by sulforhodamine B assay; assay type: functional; details: SK-MEL-28, 48 h; in short: as §1
HOP-92 = test: Growth inhibition of human HOP92 cells after 48 hrs by sulforhodamine B assay; assay type: functional; details: HOP-92, 48 h; in short: as §1
UO-31 = test: Growth inhibition of human UO31 cells after 48 hrs by sulforhodamine B assay; assay type: functional; details: UO-31, 48 h; in short: as §2

`Oc1ccc(OCCN(CCOc2ccc(O)cc2)c2ccccc2)cc1` gave a GI50 (HOP-62) of 8.9 µM, a GI50 (MDA-MB-231) of 0.9 µM and a GI50 (MCF7) of 2.2 µM. For the same compound, the IC50 (HeLa) was 11 µM, the GI50 (SR) was 0.5 µM and the GI50 (SW-620) was 10 µM. For the same compound, the GI50 (RPMI-8226) was 3.8 µM, the selectivity ratio [1] was 5.3 and the GI50 (ACHN) was 0.4 µM. It also gave a GI50 (KM12) of 4.7 µM, a GI50 (A498) of 5.3 µM and a GI50 (SF-268) of 3.2 µM. It also gave a GI50 (Hs-578T) of 14.5 µM, a GI50 (SK-MEL-2) of 11.8 µM and a GI50 (UACC-257) of 12.6 µM. It also gave a GI50 (BT-549) of 6.6 µM, a GI50 (U-251) of 3 µM and a GI50 (SNB-19) of 11.2 µM. The GI50 (IGROV-1) was 3.6 µM, the GI50 (SK-MEL-5) was 2.6 µM and the GI50 (NCI-H322M) was 11 µM. The GI50 (NCI-H522) was 2 µM, the GI50 (786-0) was 3.6 µM and the GI50 [2] was 4.7 µM. It also gave a GI50 (CAKI-1) of 0.4 µM, a GI50 (SNB-75) of 5.3 µM and a GI50 (PC-3) of 6 µM. It also gave a GI50 (RXF 393) of 2.6 µM, an IC50 [3] of 16 µM and a GI50 (OVCAR-3) of 4.2 µM. For the same compound, the GI50 (HT-29) was 14.5 µM, the GI50 (HCT-15) was 10 µM and the GI50 (MDA-MB-468) was 10 µM. It also gave a GI50 (UACC-62) of 2.9 µM, a GI50 (DU-145) of 3.2 µM and a GI50 (OVCAR-4) of 10.5 µM. For the same compound, the GI50 (NCI-H23) was 2.1 µM, the GI50 (OVCAR-5) was 11.5 µM and the GI50 [4] was 1.2 µM. For the same compound, the GI50 (SN12C) was 4.7 µM, the GI50 (SK-MEL-28) was 14.8 µM and the GI50 (HOP-92) was 3.7 µM. It also gave a GI50 (UO-31) of 1.5 µM.
In the case of `CN(CCCOc1ccc(O)cc1)c1ccccc1`, the GI50 (HOP-62) is reported as 10.5 µM, the GI50 (MDA-MB-231) is reported as 6.9 µM and the GI50 (MCF7) is reported as 2.6 µM. For the same compound, the IC50 (HeLa) was 9 µM, the GI50 (SR) was 2.5 µM and the GI50 (SW-620) was 1.3 µM. For the same compound, the GI50 (RPMI-8226) was 1.2 µM, the selectivity ratio [1] was 7.7 and the GI50 (ACHN) was 0.3 µM. It also gave a GI50 (KM12) of 4.3 µM, a GI50 (A498) of 2.6 µM and a GI50 (SF-268) of 2.2 µM. For the same compound, the GI50 (Hs-578T) was 3.1 µM, the GI50 (SK-MEL-2) was 10.5 µM and the GI50 (UACC-257) was 8.1 µM. It also gave a GI50 (BT-549) of 1.7 µM, a GI50 (U-251) of 1.7 µM and a GI50 (SNB-19) of 7.9 µM. The GI50 (IGROV-1) was 4.1 µM, the GI50 (SK-MEL-5) was 2.1 µM and the GI50 (NCI-H322M) was 12.6 µM. It also gave a GI50 (NCI-H522) of 2.8 µM, a GI50 (786-0) of 1.9 µM and a GI50 [2] of 11.2 µM. For the same compound, the GI50 (CAKI-1) was 0.3 µM, the GI50 (SNB-75) was 3 µM and the GI50 (PC-3) was 2.1 µM. The GI50 (RXF 393) was 2.1 µM, the IC50 [3] was 5.4 µM and the GI50 (OVCAR-3) was 4 µM. It also gave a GI50 (HT-29) of 5.6 µM, a GI50 (HCT-15) of 3.5 µM and a GI50 (MDA-MB-468) of 3.3 µM. It also gave a GI50 (UACC-62) of 2.1 µM, a GI50 (DU-145) of 2.8 µM and a GI50 (OVCAR-4) of 11.7 µM. For the same compound, the GI50 (NCI-H23) was 3 µM, the GI50 (OVCAR-5) was 7.8 µM and the GI50 [4] was 1.5 µM. For the same compound, the GI50 (SN12C) was 3.1 µM, the GI50 (SK-MEL-28) was 12.3 µM and the GI50 (HOP-92) was 0.5 µM. It also gave a GI50 (UO-31) of 0.4 µM.
